According to publication PMC4782725 (The Journal of Organic Chemistry, 2016):

Tests used:
[1] = tested on: HCT-116 (colon cancer); test: cell viability assay, HCT-116; format: cell-based; conditions: Homo sapiens, HCT-116, read-out: IC50(HCT-116)
In short: (§1)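 Cell viability assays, run on proliferating tumour lines and on quiescent IMR-90 immortalized human fibroblasts, gave IC50 values. Cell preparation and sample handling were automated. The automation protocol changed between the earlier and the later test series.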

[2] = tested on: quiescent IMR-90 immortalized human fibroblasts; test: IMR-90 cytotoxicity assay; format: cell-based; conditions: IMR-90, read-out: IC50(cell line) IMR-90
In short: as §1

[3] = tested on: wide range of cancer cell lines; conditions: initially reported; cited from earlier work
[4] = tested on: A2058 (melanoma); test: proliferative cell growth inhibition assay, A2058; format: cell-based; conditions: Homo sapiens, A2058, read-out: IC50(cell line) A2058
In short: as §1

[5] = tested on: HCT-116 (colon cancer); test: proliferative cell growth inhibition assay, HCT-116; format: cell-based; conditions: Homo sapiens, HCT-116, read-out: IC50(cell line) HCT-116
In short: as §1

[6] = tested on: H522-T1 (nonsmall cell lung cancer); test: proliferative cell growth inhibition assay, H522-T1; format: cell-based; conditions: H522-T1, read-out: IC50(cell line) H522-T1
In short: as §1

In the case of C=C(C)CC(OC)[C@H](O)C(=O)N[C@@H](OC)[C@@H]1C[C@@H](O)C(C)(C)[C@@H](C[C@H](O)[C@@H](C)[C@H]2Cc3c(C)c(O)cc(O)c3C(=O)O2)O1 (single isomer, unassigned; (+)) [compound 1, (+)-irciniastatin A], the IC50 [1] is given as 0.2 nM, the IC50 [2] is given as 27 nM and the “differential activities against cancer cell lines” value [3] is given as over 10000 fold. It also gave an IC50 [4] of 0.4 nM, an IC50 [5] of 4 nM and an IC50 [6] of 1 nM.
